Measurements from PubChem BioAssay AID463073 (The Scripps Research Institute Molecular Screening Center, 2010).
The whole screen tested about 2,000 compounds, of which about 10 (0.5%) were called active.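 Rule for the calls: active = inhibition above 30%; inactive = the rest.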 The list comes from a sample in which actives are over-represented; it also holds similar structures and randomly drawn compounds. Residues, ends and D or L forms follow the SMILES beside them. *: point of attachment. Boc = CC(C)(C)OC(=O)*

Molecular target: Protein-arginine deiminase type-4 (Homo sapiens) (UniProt Q9UM07)
Assay: human PAD4 inhibitors, primary screen, biochemical, fluorescence polarization (AID 463073);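 note: 0% = PAD4 with DMSO and 100% = wells lacking PAD4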
Settings: recombinant PAD4, RFA probe fluorescence polarization; at 5 µM; active compounds read high
In short: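 Material: recombinant human PAD4 enzyme / Input: PAD4 at 2 µM in dispensed buffer, before additions / Medium: HEPES buffer pH 7.6 with 10 mM CaCl2 and TCEP / Incubation: 30-min PAD4–compound preincubation (25 °C), then 5-h probe labeling (37 °C) / Detection: fluorescence polarization, 598 nm emission after 525 nm excitation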

Chain of Protein-arginine deiminase type-4 (Homo sapiens) (Q9UM07 whole entry, looked up): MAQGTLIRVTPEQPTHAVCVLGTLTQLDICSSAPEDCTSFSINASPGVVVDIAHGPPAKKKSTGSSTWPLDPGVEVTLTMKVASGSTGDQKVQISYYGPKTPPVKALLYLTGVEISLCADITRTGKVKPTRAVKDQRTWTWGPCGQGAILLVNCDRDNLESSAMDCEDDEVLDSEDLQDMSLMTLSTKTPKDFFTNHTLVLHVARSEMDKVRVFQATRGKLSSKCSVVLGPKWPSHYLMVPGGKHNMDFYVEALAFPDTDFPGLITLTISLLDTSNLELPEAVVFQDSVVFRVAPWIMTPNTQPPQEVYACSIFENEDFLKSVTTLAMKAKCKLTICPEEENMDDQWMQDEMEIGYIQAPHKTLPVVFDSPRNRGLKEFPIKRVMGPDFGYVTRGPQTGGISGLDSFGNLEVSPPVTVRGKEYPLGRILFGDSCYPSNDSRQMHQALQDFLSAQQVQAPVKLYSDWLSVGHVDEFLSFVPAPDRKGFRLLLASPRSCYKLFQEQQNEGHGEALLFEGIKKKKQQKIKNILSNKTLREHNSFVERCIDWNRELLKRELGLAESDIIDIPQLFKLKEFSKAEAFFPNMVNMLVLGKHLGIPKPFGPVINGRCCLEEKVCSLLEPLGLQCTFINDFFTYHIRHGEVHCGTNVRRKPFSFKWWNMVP

inhibition, inactive:
O=c1oc2c(CN3CCCCC3)c(O)ccc2c2c1CCCCC2 -1.21%
c1ccc(-c2ccccn2)nc1 0.78%
COc1ccc(N2C(=O)C3CCCN3C2=O)cc1 (configuration not stated) 4.89%
CSc1ccc(CN2CCN(CCC(C)C)C(CCO)C2)cc1 (configuration not stated) -2.67%
COc1ccc(N2CCN(C(=S)NCc3ccccc3)CC2)cc1 -1.38%
NC[C@H]1O[C@H](O[C@H]2[C@H](O)[C@@H](O[C@H]3O[C@H](CO)[C@@H](O)[C@H](N)[C@H]3O)[C@H](N)C[C@@H]2N)[C@H](N)C[C@@H]1O 0.78%
C=CCc1cccc2cc(C(=O)Nc3ccc(CC(=O)O)cc3)c(=O)oc12 -4.46%
CC1(CC(=O)Nc2ccccc2)NC(=S)N(c2ccccc2)N1 (configuration not stated) 0.19%
COC(=O)c1[nH]c2ccccc2c1NC(=O)CN1CCN(C/C=C/c2ccccc2)CC1 0.97%
COc1ccc(C(=O)Nc2nc3ccccc3c(=O)[nH]2)cc1 0.21%
CCOC(=O)c1cccc(C(=O)OCC)n1 -2.55%
CC[n+]1c(C)sc2cc(C)ccc21 0.78%
C/C(=N\NC(=O)c1ccccc1[N+](=O)[O-])c1ccc(Br)s1 -5.19%
CCOc1ccc(N2C(=O)CC(NCCNc3ccc([N+](=O)[O-])cn3)C2=O)cc1 (configuration not stated) 9.78%
COc1ccc(NC2=C(Cl)C(=O)N(c3ccccc3)C2=O)c(OC)c1 7.44%
Cc1ccc(SCC(=O)Nc2nccs2)cc1 -3.72%
O=C(c1ccccc1)N1CCN(C(=O)c2ccccc2)CC1 -0.13%
O=C(NCc1ccc2c(c1)OCO2)c1ccc2c(c1)OCCO2 2.19%
C=CCNc1nc2c(c(=O)n(C)c(=O)n2C)n1CC(=C)C 2.6%
C[C@H](NC(=O)Nc1ccccc1F)C(=O)O 3.34%
C#C[C@]1(O)CC[C@H]2[C@@H]3CCC4=C(CCC(=O)C4)[C@H]3CC[C@@]21C 0.19%
Cc1ccc(CSCC(=O)N2CCCC2)cc1 0.78%
Cc1ccc(S(=O)(=O)NC(C(=O)Oc2ccc3c(C(F)(F)F)cc(=O)oc3c2)c2ccccc2)cc1 (configuration not stated) 6.06%
CS(=O)(=O)Nc1cccc(C(=O)CC2(O)C(=O)Nc3ccc(Br)cc32)c1 (configuration not stated) 0.36%
CCSC(=O)CCCCCCCCCCCO 3.34%
C=CCNC(=S)N1CCc2c([nH]c3ccccc23)C1C (configuration not stated) -0.07%
CCN1C(=O)C(CC(=O)Nc2ccc(OC)cc2)N(CCc2ccc(F)cc2)C1=S (configuration not stated) 3.71%
O=C(NCCC(c1ccccc1)c1ccco1)c1cccs1 (configuration not stated) -4.26%
CC(=O)Oc1ccc(C2OC(=O)c3ccccc3N2C(C)=O)cc1 (configuration not stated) 4.61%
COc1ccc(OC(C)C(=O)Nc2ccccc2F)cc1 (configuration not stated) -0.2%
CC1(C)C(=O)OC(/C=C\c2ccccc2)C(C)(C)C1=O (configuration not stated) -4.36%
O=C(CN1C(=O)c2ccccc2S1(=O)=O)Nc1ccccc1 -2.01%
C[C@]12CC[C@@H]3c4ccc(O)cc4[C@@H](O)C[C@H]3[C@@H]1CC[C@@H]2O 2.58%
COc1ccc(C2NCCC3(O)CCCCC23)c(OC)c1OC (configuration not stated) -0.4%
CCOC(=O)C1C(=O)CC(C)(O)C(C(=O)OCC)C1/C=C/c1ccccc1 (configuration not stated) 0.16%
COc1cc(SC)ccc1C(=O)NC(C)C -4.36%
COc1ccc2oc(=O)c(-c3nc(C)cs3)cc2c1 3.51%
COc1ccc2c(c1OC)C(=O)OC2C1c2c(cc3c(c2OC)OCO3)CCN1C (configuration not stated) 7.1%
CCOC(=O)C(NC(=O)CCC(=O)Nc1ccc(S(N)(=O)=O)cc1)C(O)c1ccccc1 (configuration not stated) -0.41%
Nc1nnc(CSCc2ccc(Cl)cc2Cl)s1 3.81%
CC(NC(=O)c1ccc(OC2CCN(Cc3ccccn3)CC2)cc1)c1ccccc1 (configuration not stated) -1.87%
COc1ccc(C(C)=O)c2c1OCCO2 6.78%
c1ccc(Nc2ccccn2)nc1 -4.7%
CN(C)CCCNc1ncnc2c1cnn2-c1ccccc1 -1.45%
CCOC(=O)C1=C(C)N[C@@]2(O)c3ccccc3C(=O)[C@@]12O 5.29%
CC1(C)Cc2ccccc2C(C(Cc2ccccc2)C(N)=O)=N1 (configuration not stated) 1.19%
CC(C)CC(NC(=O)c1cccc(Cl)c1)C(=O)O (configuration not stated) -0.07%
CC(C)CC(=O)NC(NC(=O)CC(C)C)c1cccc([N+](=O)[O-])c1 -2.91%
CC(=O)OC1c2c(ccc3ccc(=O)oc23)OC(C)(C)C1OC(=O)CC(C)C (configuration not stated) 3.34%
COc1ccc(CNC(=O)c2c(O)c3cccc4c3n(c2=O)CCC4)cc1 4.58%
CCOc1ncnc2c1[nH]c1ccccc12 1.88%
CC(C)CC(NC(=O)C1CCCN1C(=O)OC(C)(C)C)C(=O)NCC(N)=O (stereo not drawn) (Boc-Pro-Leu-Gly-NH2; configuration not given here) 0.39%
CC(C)OC(=O)C1C(=O)CC(C)(O)C(C(=O)OC(C)C)C1c1cccc(O)c1 (configuration not stated) 2.73%
Cc1coc2cc3oc(=O)c(CCC(=O)O)c(C)c3cc12 1.74%
Cc1c(O)c(=O)ccn1C 4.09%
COC(=O)[C@H]1[C@H]2C[C@@H]3c4[nH]c5cc(OC)ccc5c4CCN3C[C@H]2C[C@@H](OC(=O)c2ccc(N)cc2)[C@@H]1OC 6.06%
Cn1c2c(c(=O)[nH]c1=O)C(c1ccc(O)cc1)C1=C(N2)c2ccccc2C1=O (configuration not stated) 4.81%
CC(=O)OCC1OC(n2ccc(=O)[nH]c2=O)C(O)C1O (configuration not stated) 1.17%
CS(=O)(=O)c1cccc(C(=O)Oc2ccccc2)c1 5.29%
Cc1cccc(OCC(=O)Nc2ccc(C(=O)NCC(C)C)cc2)c1 0.21%
COc1ccc(-c2noc(-c3ccccc3-c3ccccc3)n2)cc1 -3.61%
O=C1Cc2ccccc2C(c2ccccc2)N1 (configuration not stated) 0.84%
O=c1c(-c2ccccc2)c(O)c2cccc3c2n1CCC3 5.09%
COc1ccc(C2(CCN=Cc3ccc(N(C)C)cc3)CCOC(C)(C)C2)cc1 (configuration not stated) 4.88%
COc1ccc(NC(=O)CC2C(=O)N(C)C(=S)N2Cc2ccncc2)cc1 (configuration not stated) -3.53%
OCC(O)CN1CCN(c2ccccc2)CC1 (configuration not stated) -2.45%
CC(=O)OC[C@H]1O[C@@H](Sc2cccc3cccnc23)[C@H](OC(C)=O)[C@@H](OC(C)=O)[C@H]1OC(C)=O 1.27%
COC(=O)c1ccc2c(c1)C(=O)/C(=C/c1ccc(O)cc1)O2 2.19%
COc1ccc(-c2[nH]ncc2CN(C)C(C)c2ccon2)c(OC)c1 (configuration not stated) 4.74%
CCNC(=O)c1sc2cc(C)ccc2c1Cl 0.99%
CC1(C)CC(=O)C(C2(O)C(=O)Nc3ccccc32)CO1 (configuration not stated) 7.91%
COc1cc2c(cc1OC)C(c1ccccc1)=NCC2 3.38%
COC(=O)c1[nH]c2ccc(F)cc2c1NC(=O)C1=COCCO1 6.4%
COC(=O)c1ccc(CC(=O)c2ccc(O)cc2O)o1 4.18%
O=P(c1ccccc1)(c1ccccc1)c1nc(-c2ccc(Cl)cc2)oc1N1CCOCC1 4.58%
COc1ccc2[nH]cc(C(=O)CCl)c2c1 2.86%
CC(C)OC(=O)C1C2C=CC3(CN(CC4CCCO4)C(=O)C13)O2 (configuration not stated) 3.74%
O=C(NC(=S)Nc1nc(-c2ccccc2)cs1)c1ccco1 4.01%
Cc1ccsc1/C=C/C1=NCCCN1C 1.68%
Cc1cccc(C)c1NS(=O)(=O)c1ccc(NC(=O)c2ccc(Cl)c([N+](=O)[O-])c2)cc1 5.98%
CC(=O)c1c(N)nc2n(c1=O)CCCCC2 2.24%
O=C1OC(Nc2ccc3c(c2)OCO3)c2ccccc21 (configuration not stated) 3.54%
COc1ccc(CN2CCCC(C(=O)c3ccc(Cl)cc3)C2)cc1Cn1cccn1 (configuration not stated) -0.23%
C=C(C)Cn1c(NCCOC)nc2c1c(=O)[nH]c(=O)n2C 1.67%
CCCCCCCC(=O)OCC(=O)[C@@]1(O)CC[C@H]2[C@@H]3CCC4=CC(=O)CC[C@]4(C)[C@H]3[C@@H](O)C[C@@]21C 4.58%
COc1ccc(C(=O)/C=C/c2cc(C(=O)O)cc3c2OCOC3)c(O)c1 3%
Cc1ncc([N+](=O)[O-])n1CCO -2.21%
